Assay results: ChEMBL document CHEMBL4038305, “Benzoxaborole Antimalarial Agents. Part 5. Lead Optimization of Novel Amide Pyrazinyloxy Benzoxaboroles and Identification of a Preclinical Candidate” (J Med Chem, 2017)

What was measured:
Plasmodium berghei [1] = test: Antimalarial activity against Plasmodium berghei infected in Swiss Webster mouse assessed as mouse survival rate at 0.1 mg/kg administered once daily via oral gavage for 4 consecutive days beginning 1 hr after infection measured on day 7 post infection relative to control; type: functional
How it was run: (§1)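 Mice given an intraperitoneal injection of P. berghei-infected erythrocytes taken from a previously infected animal. Oral dosing once daily for 4 consecutive days, starting 1 h after infection. Vehicle: polyethylene glycol 300/propylene glycol/water (weight ratio 55/25/20). Percent survival recorded daily from day 4 to day 20. Chloroquine 30 mg/kg and vehicle-only groups served as controls.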

Plasmodium berghei [2] = test: Antimalarial activity against Plasmodium berghei infected in Swiss Webster mouse assessed as mouse survival rate at 100 mg/kg administered once daily via oral gavage for 4 consecutive days beginning 1 hr after infection measured on day 12 post infection relative to control; type: functional; how it was run: as §1
Plasmodium berghei [3] = test: Antimalarial activity against Plasmodium berghei infected in Swiss Webster mouse assessed as mouse survival rate at 100 mg/kg administered once daily via oral gavage for 4 consecutive days beginning 1 hr after infection measured on day 10 post infection relative to control; type: functional; how it was run: as §1
Plasmodium falciparum [4] = test: Antimalarial activity against chloroquine-sensitive Plasmodium falciparum 3D7 infected in human erythrocytes assessed as reduction in [3H]-hypoxanthine incorporation preincubated for 24 hrs followed by [3H]-hypoxanthine addition measured after 24 hrs by scintillation counting method; type: functional, cell-based
How it was run: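 P. falciparum 3D7 cultures were exposed to the compound for 48 h, with atovaquone as the reference control. IC50 was taken from three replicates.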

Plasmodium berghei [5] = test: Antimalarial activity against Plasmodium berghei infected in Swiss Webster mouse assessed as mouse survival rate at 33 mg/kg administered once daily via oral gavage for 4 consecutive days beginning 1 hr after infection measured on day 13 post infection relative to control; type: functional
How it was run: (§2)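 P. berghei-infected erythrocytes taken from a previously infected mouse were injected intraperitoneally. Oral dosing, once daily for 4 consecutive days, began 1 h after infection, in polyethylene glycol 300/propylene glycol/water (55/25/20 by weight). Chloroquine at 30 mg/kg was the positive control, with a vehicle-only group. Percent survival was recorded daily from day 4 to day 20.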

Plasmodium berghei [6] = test: Antimalarial activity against Plasmodium berghei infected in Swiss Webster mouse assessed as mouse survival rate at 3.7 mg/kg administered once daily via oral gavage for 4 consecutive days beginning 1 hr after infection measured on day 5 post infection relative to control; type: functional; how it was run: as §2
[7] = Metabolic stability in human hepatocytes at 22 uM after 44 hrs; type: ADME, cell-based, Hepatocyte
Plasmodium berghei [8] = test: Antimalarial activity against Plasmodium berghei infected in Swiss Webster mouse assessed as mouse survival rate at 11 mg/kg administered once daily via oral gavage for 4 consecutive days beginning 1 hr after infection measured on day 7 post infection relative to control; type: functional; how it was run: as §2
Plasmodium berghei [9] = test: Antimalarial activity against Plasmodium berghei infected in Swiss Webster mouse assessed as mouse survival rate at 11 mg/kg administered once daily via oral gavage for 4 consecutive days beginning 1 hr after infection measured on day 5 post infection relative to control; type: functional; how it was run: as §2
Plasmodium berghei [10] = test: Antimalarial activity against Plasmodium berghei infected in Swiss Webster mouse assessed as mouse survival rate at 200 mg/kg administered once daily via oral gavage for 4 consecutive days beginning 1 hr after infection measured on day 8 post infection relative to control; type: functional; how it was run: as §2
Plasmodium berghei [11] = test: Antimalarial activity against Plasmodium berghei infected in Swiss Webster mouse assessed as mouse survival rate at 100 mg/kg administered once daily via oral gavage for 4 consecutive days beginning 1 hr after infection measured on day 13 post infection relative to control; type: functional; how it was run: as §1
Plasmodium berghei [12] = test: Antimalarial activity against Plasmodium berghei infected in Swiss Webster mouse assessed as mouse survival rate at 11 mg/kg administered once daily via oral gavage for 4 consecutive days beginning 1 hr after infection measured on day 9 post infection relative to control; type: functional; how it was run: as §2
Plasmodium berghei [13] = test: Antimalarial activity against Plasmodium berghei infected in Swiss Webster mouse assessed as mouse survival rate at 0.1 mg/kg administered once daily via oral gavage for 4 consecutive days beginning 1 hr after infection measured on day 6 post infection relative to control; type: functional; how it was run: as §1
Plasmodium berghei [14] = test: Antimalarial activity against Plasmodium berghei infected in Swiss Webster mouse assessed as mouse survival rate at 0.4 mg/kg administered once daily via oral gavage for 4 consecutive days beginning 1 hr after infection measured on day 7 post infection relative to control; type: functional; how it was run: as §1
Plasmodium falciparum [15] = test: Antimalarial activity against chloroquine-resistant Plasmodium falciparum W2 infected in human erythrocytes after 48 hrs by YOYO-1 dye based flow cytometric analysis; type: functional, cell-based; conditions: W2, 48 h
How it was run: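 P. falciparum W2 cultures were exposed to the compound for 48 h, with artemisinin and chloroquine as reference controls. IC50 was taken from two independent replicates.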

Plasmodium berghei [16] = test: Antimalarial activity against Plasmodium berghei infected in Swiss Webster mouse assessed as mouse survival rate at 33 mg/kg administered once daily via oral gavage for 4 consecutive days beginning 1 hr after infection measured on day 11 post infection relative to control; type: functional; how it was run: as §2
Plasmodium berghei [17] = test: Antimalarial activity against Plasmodium berghei infected in Swiss Webster mouse assessed as mouse survival rate at 1.2 mg/kg administered once daily via oral gavage for 4 consecutive days beginning 1 hr after infection measured on day 7 post infection relative to control; type: functional; how it was run: as §1
Plasmodium berghei [18] = test: Antimalarial activity against Plasmodium berghei infected in Swiss Webster mouse assessed as mouse survival rate at 0.4 mg/kg administered once daily via oral gavage for 4 consecutive days beginning 1 hr after infection measured on day 4 post infection relative to control; type: functional; how it was run: as §1
Plasmodium berghei [19] = test: Antimalarial activity against Plasmodium berghei infected in Swiss Webster mouse assessed as mouse survival rate at 1.2 mg/kg administered once daily via oral gavage for 4 consecutive days beginning 1 hr after infection measured on day 5 post infection relative to control; type: functional; how it was run: as §1
Plasmodium berghei [20] = test: Antimalarial activity against Plasmodium berghei infected in Swiss Webster mouse assessed as mouse survival rate at 0.4 mg/kg administered once daily via oral gavage for 4 consecutive days beginning 1 hr after infection measured on day 6 post infection relative to control; type: functional; how it was run: as §1
Plasmodium berghei [21] = test: Antimalarial activity against Plasmodium berghei infected in Swiss Webster mouse assessed as mouse survival rate at 100 mg/kg administered once daily via oral gavage for 4 consecutive days beginning 1 hr after infection measured on day 4 post infection relative to control; type: functional; how it was run: as §1
Plasmodium berghei [22] = test: Antimalarial activity against Plasmodium berghei infected in Swiss Webster mouse assessed as mouse survival rate at 0.4 mg/kg administered once daily via oral gavage for 4 consecutive days beginning 1 hr after infection measured on day 5 post infection relative to control; type: functional; how it was run: as §1
Plasmodium berghei [23] = test: Antimalarial activity against Plasmodium berghei infected in Swiss Webster mouse assessed as mouse survival rate at 100 mg/kg administered once daily via oral gavage for 4 consecutive days beginning 1 hr after infection measured on day 8 post infection relative to control; type: functional; how it was run: as §1
Plasmodium berghei [24] = test: Antimalarial activity against Plasmodium berghei infected in Swiss Webster mouse assessed as mouse survival rate at 100 mg/kg administered once daily via oral gavage for 4 consecutive days beginning 1 hr after infection measured on day 9 post infection relative to control; type: functional; how it was run: as §1
[25] = Terminal half life in CD1 mouse at 5 mg/kg, po via gavage by HPLC/MS analysis; type: ADME, organism-based; conditions: in vivo, read-out: beta t1/2 (converted)
How it was run: (§3)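 Female CD-1 mice, male SD rats or beagle dogs given 5 mg/kg by iv injection or oral gavage. Formulation was PEG300/propylene glycol/water 55/25/20, pH 6. Blood samples analysed by HPLC–MS/MS; parameters include AUC0-inf extrapolated to infinity and terminal half-life.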

[26] = Terminal half life in CD1 mouse at 5 mg/kg, iv by HPLC/MS analysis; type: ADME, organism-based; conditions: in vivo, read-out: beta t1/2 (converted); how it was run: as §3

SMILES	survival at 0.1 mg/kg (Plasmodium berghei [1]) [%]	survival at 100 mg/kg (Plasmodium berghei [2]) [%]	survival at 100 mg/kg (Plasmodium berghei [3]) [%]	IC50 (Plasmodium falciparum [4]) [nM]	survival at 33 mg/kg (Plasmodium berghei [5]) [%]	survival at 3.7 mg/kg (Plasmodium berghei [6]) [%]	Stability [7]	survival at 11 mg/kg (Plasmodium berghei [8]) [%]	survival at 11 mg/kg (Plasmodium berghei [9]) [%]	survival at 200 mg/kg (Plasmodium berghei [10]) [%]	survival at 100 mg/kg (Plasmodium berghei [11]) [%]	survival at 0.1 mg/kg (Plasmodium berghei [13]) [%]	survival at 0.4 mg/kg (Plasmodium berghei [14]) [%]	IC50 (Plasmodium falciparum [15]) [nM]	survival at 33 mg/kg (Plasmodium berghei [16]) [%]	survival at 1.2 mg/kg (Plasmodium berghei [17]) [%]	survival at 0.4 mg/kg (Plasmodium berghei [18]) [%]	survival at 100 mg/kg (Plasmodium berghei [21]) [%]	survival at 100 mg/kg (Plasmodium berghei [23]) [%]	survival at 100 mg/kg (Plasmodium berghei [24]) [%]	further results
CCCC1(O)CN(C(=O)c2cnc(Oc3ccc4c(c3C)B(O)OC4)cn2)C1	0	100	100	54	100	100	Stable	80	100	100	100	100	0	15.9	100	0	100	100	100	100	survival at 11 mg/kg (Plasmodium berghei [12]): 0%; survival at 1.2 mg/kg (Plasmodium berghei [19]): 100%; survival at 0.4 mg/kg (Plasmodium berghei [20]): 100%; survival at 0.4 mg/kg (Plasmodium berghei [22]): 100%
Cc1c(Oc2cnc(C(=O)N3CC(O)(C(F)(F)F)C3)cn2)ccc2c1B(O)OC2	0	100	100	8	50	100	Stable	100	100	–	100	100	0	6.6	50	–	100	100	100	100	survival at 0.4 mg/kg (Plasmodium berghei [20]): 100%; survival at 0.4 mg/kg (Plasmodium berghei [22]): 100%
CCC1(O)CN(C(=O)c2cnc(Oc3ccc4c(c3C)B(O)OC4)cn2)C1	0	100	100	55	20	100	Stable	40	100	100	100	100	0	28.9	20	0	100	100	100	100	survival at 1.2 mg/kg (Plasmodium berghei [19]): 100%; survival at 0.4 mg/kg (Plasmodium berghei [20]): 100%; survival at 0.4 mg/kg (Plasmodium berghei [22]): 100%
Cc1c(Oc2cnc(C(=O)NCCO)cn2)ccc2c1B(O)OC2	–	–	0	1080	–	100	–	0	100	80	–	–	–	372	–	0	–	100	40	40	half-life [25]: 3 h; survival at 1.2 mg/kg (Plasmodium berghei [19]): 100%; half-life [26]: 3 h
